High-throughput results from PubChem BioAssay.
The list is not random: actives were taken first. Their share in the collection is about 1.8%.
NOD2 RIPK2 PPI = NOD2-RIPK2 binding disruptors in cells, primary screen, fluorescence, CHO cells, BLA complementation | CCF4 ratio | inhibition, % at 4.98 µM | actives 0.38% (n = 360,000) | AID 624267, 2012; in the data active means inhibition above about 21%;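 further: 0% = vehicle only and 100% = reference blocker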
MC4R ag barr = MC4R agonists recruiting beta-arrestin, primary screen, cell-based, luminescence, agonist arm of biased-ligand search. U2OS MC4R beta-arrestin complementation; percent of melanotan II response, DMSO zero. Melanocortin receptor 4 (Homo sapiens), P32245. activation, % at 8.9 µM. actives 0.98% (n = 360,000);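 active means activation above a per-plate cutoff, the mean activation of sample wells on that plate plus 3 SD, cut at about 8% in these data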
MC4R antagonist = MC4R antagonists of cAMP signaling, primary screen, cell-based, TR-FRET, antagonist arm of biased-ligand search; inhibition, % at 6.5 µM; MC4R-expressing cells, MTII-stimulated cAMP, LANCE TR-FRET; AID 540295, 2011; Melanocortin receptor 4 (Homo sapiens), P32245; actives 0.48% (n = 360,000);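 active means inhibition above its plate's cutoff, the mean of tested wells on that plate plus 3 SD, cut at about 29% in these data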;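 further: 0% = Melanotan II alone and 100% = Melanotan II plus saturating MCL0020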
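Material – human MC4R-expressing U2OS cells · Repeats – no replicates · Detection – TR-FRET with Eu-cAMP and labeled anti-cAMP, 671 nm · Times – compound 30 min, challenge 1 h, detection 1 h · Compound – single nominal compound dose of 6.5 µM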
TLR4-MyD88 BLA = inhibitors of TLR4-MyD88 association in cells, primary screen, cell-based, HeLa CL3-4, BLA complementation, FRET ratio. HeLa CL3-4 TLR4/MyD88 BLA complementation. actives 0.18% (n = 200,000). inhibition, % at 8.4 µM. Toll-like receptor 4 (Homo sapiens) + Myeloid differentiation primary response protein …; in the data active means inhibition above about 25%;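 further: 0% = vehicle and 100% = reference inhibitor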
Target sequence (O00206 whole entry, looked up): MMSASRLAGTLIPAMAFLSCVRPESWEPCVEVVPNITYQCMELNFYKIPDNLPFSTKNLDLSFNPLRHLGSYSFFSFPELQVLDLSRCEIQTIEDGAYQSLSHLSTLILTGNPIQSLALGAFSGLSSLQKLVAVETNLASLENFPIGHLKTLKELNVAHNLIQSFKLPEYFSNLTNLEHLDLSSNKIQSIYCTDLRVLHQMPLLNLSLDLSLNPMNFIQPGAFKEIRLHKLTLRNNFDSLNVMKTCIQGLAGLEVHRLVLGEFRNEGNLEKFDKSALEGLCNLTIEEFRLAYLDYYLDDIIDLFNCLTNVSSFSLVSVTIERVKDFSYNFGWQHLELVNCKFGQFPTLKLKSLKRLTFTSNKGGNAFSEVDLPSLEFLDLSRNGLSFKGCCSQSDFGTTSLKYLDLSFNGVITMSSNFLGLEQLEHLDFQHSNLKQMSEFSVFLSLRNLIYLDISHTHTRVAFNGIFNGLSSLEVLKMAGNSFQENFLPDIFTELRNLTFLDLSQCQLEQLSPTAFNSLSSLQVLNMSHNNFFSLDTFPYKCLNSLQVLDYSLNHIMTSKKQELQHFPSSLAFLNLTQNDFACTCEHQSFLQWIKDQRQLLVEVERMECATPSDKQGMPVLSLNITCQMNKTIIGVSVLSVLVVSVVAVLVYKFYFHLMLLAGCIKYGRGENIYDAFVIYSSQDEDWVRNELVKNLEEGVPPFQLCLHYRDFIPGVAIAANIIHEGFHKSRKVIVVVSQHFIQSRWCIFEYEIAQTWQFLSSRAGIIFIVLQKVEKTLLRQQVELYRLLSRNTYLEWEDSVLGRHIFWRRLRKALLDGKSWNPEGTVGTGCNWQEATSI
Target sequence (Q99836 whole entry, looked up): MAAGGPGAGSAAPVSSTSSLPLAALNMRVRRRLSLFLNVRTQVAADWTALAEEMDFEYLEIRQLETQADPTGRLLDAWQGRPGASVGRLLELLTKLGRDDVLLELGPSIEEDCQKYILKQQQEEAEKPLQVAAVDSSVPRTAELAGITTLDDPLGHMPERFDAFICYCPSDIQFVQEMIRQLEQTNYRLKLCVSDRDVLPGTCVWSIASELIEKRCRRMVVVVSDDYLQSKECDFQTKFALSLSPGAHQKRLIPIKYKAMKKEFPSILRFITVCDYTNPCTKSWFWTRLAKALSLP
TLR9-MyD88 block = inhibitors of TLR9-MyD88 association in cells, primary screen, cell-based, CHO, BLA complementation, fluorescence. Toll-like receptor 9 (Homo sapiens) + Myeloid differentiation primary response protein …. CCF4 FRET ratio. inhibition, % at 4.98 µM. actives 0.21% (n = 340,000);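 active means inhibition above the mean over all tested compounds plus 3 SD, cut at about 21% in these data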;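 further: 0% = DMSO only wells and 100% = clavulanate BLA inhibitor control wells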
cAMP nonselect = nonselective cAMP signaling inhibitors, parental cells, counter-screen for MC4R biased antagonist project, cell-based, TR-FRET, U2OS, forskolin, triplicate; inhibition, % at 6.5 µM; AID 602193, 2012; shares compounds with MC4R antagonist; LANCE TR-FRET; actives 26% (n = 1,600);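 active means mean inhibition over triplicates above the low-control well mean plus 3 SD, set per campaign, cut at about 13% in these data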;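 further: signal is single emission at 671 nm which falls as cellular cAMP rises; 0% = forskolin-stimulated wells and 100% = buffer without forskolin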
MC4R antag conf = MC4R cAMP antagonists, retest, confirmation, cell-based, TR-FRET; AID 602195, 2012; actives 27% (n = 1,600); inhibition, % at 6.5 µM; MC4R-expressing cells, MTII-stimulated cAMP; shares compounds with MC4R antagonist; in the data active means inhibition above about 29%;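 further: 0% = agonist stimulated wells alone and 100% = agonist stimulated wells plus saturating reference antagonist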
The depositor's hits bear a star; . = not tested or not shown.

SMILES	NOD2 RIPK2 PPI	MC4R ag barr	MC4R antagonist	TLR4-MyD88 BLA	TLR9-MyD88 block	cAMP nonselect	MC4R antag conf
O=C1NC[C@@H](CCCCN2C[C@H](Cc3ccc(O)cc3)N(Cc3ccccc3)C(=O)C2=O)N(CCc2ccc(O)cc2)C1=O	3	.	.	.	.	.	.
CC(C)/C=N/NC(=O)c1ccc(Cl)cc1	9	-3	-4	-8	4	.	.
CCOC(=O)C1=C(COC(=O)c2ccc(OC)c(S(=O)(=O)N3CCOCC3)c2)NC(=O)NC1C (centres undefined)	-5	-1	-9	.	-1	.	.
Cc1ccc(Cl)cc1NC(=O)Nc1cccs1	-7	-2	30*	-8	0	-1	-2
O=C(CSc1n[nH]c(-c2ccccc2O)n1)N1CCOCC1	0	5	30*	-4	-7	1	-5
Fc1ccc(NC(=S)Nc2ccc3nccnc3c2)cc1	1	2	36*	-1	-4	-2	-1
CCSc1nnc(NC(=O)C2CCCCC2C(=O)O)s1 (centres undefined)	-3	0	2	4	6	.	.
Cc1ccccc1CC1CCN(CCCNC(=O)Nc2ccccc2)CC1	5	-1	6	.	-4	.	.
CCN(CC)S(=O)(=O)c1ccc(/C=C/C(=O)OCC(=O)N(C)C)cc1	-19	4	-6	-19	7	.	.
COC(=O)c1c(-c2ccccc2)c[nH]c1C	6	-1	-6	.	9	.	.
COc1cccc(NS(=O)(=O)c2ccc3[nH]cc(C(=O)NCCC(C)C)c(=O)c3c2)c1	-4	1	29*	7	-2	2	-3
CCOC(=O)c1c(NC(=S)Nc2ccccc2)sc2c1CC(C)(C)SC2	2	-4	35*	-20	0	2	16
Oc1cccc(C(=S)N2CCN(Cc3ccccc3)CC2)c1	1	-2	-2	1	-7	.	.
CCN(CC)C(=O)C(=O)Nc1ccc(Oc2ccccc2)cc1	0	1	33*	-4	6	0	-11
Cc1cc(C(=O)COC(=O)C2=NN(c3ccccc3)C(=O)CC2)c(C)n1CC(F)(F)F	-1	2	30*	-7	-9	0	-6
O=C(Nc1ccc(N2CCOCC2)cc1)C1(S(=O)(=O)c2ccccc2)CC1	5	1	-8	-6	13	.	.
CN(C)CCCN1c2ccc([N+](=O)[O-])cc2CCc2cc([N+](=O)[O-])ccc21	-8	0	6	.	-6	.	.
Cc1cc(C)cc(NC(=O)CN2CCC(NC(=O)c3cccc(F)c3)CC2)c1	2	-2	4	.	7	.	.
COCC(C)NC(=O)c1cc(OC)cc(OC)c1 (centres undefined)	4	0	36*	5	10	1	5
COc1ccc(-n2c(SC3CCOC3=O)nc3ccccc32)cc1 (centres undefined)	6	-1	42*	1	1	11	23
O=c1c2ccccc2sn1-c1cccc(Cl)c1	1	-1	2	.	11	.	.
COc1ccc(C(=O)/C=C/C(=O)N(CC(=O)NC2CCCCC2)Cc2ccccc2)c(O)c1	7	-2	40*	19	-2	5	11
CC(=O)N(c1ccc(Cl)cc1)c1cn(C(C)=O)c2ccccc12	-22	-2	7	17	-8	.	.
Cn1c(CS/C(N)=N/N=C/c2ccccc2)c(Br)c(=O)n1-c1ccccc1	-11	0	6	-4	-17	.	.
COc1ccc(Sc2nnc(-c3ccccc3)cc2C#N)cc1	1	2	-11	5	-7	.	.
SMILES	NOD2 RIPK2 PPI	MC4R ag barr	MC4R antagonist	TLR4-MyD88 BLA	TLR9-MyD88 block	cAMP nonselect	MC4R antag conf
CCOC(=O)CSc1ccc(-c2nc3cc(C)c(C)cc3[nH]2)cn1	8	-3	34*	12	10	8	6
CN(Cc1ccccc1)C(=O)c1nn2cccnc2c1Cl	-2	4	16	5	-4	.	.
Cc1cc(SCC(=O)N/N=C/c2ccco2)nc2ccccc12	-9	1	29*	-9	.	-3	-6
COC(=O)C(Cc1ccccc1)NC(=O)CCNC(=O)c1ccc(Br)cc1 (centres undefined)	-5	1	29*	.	-2	-9	-20
COC(=O)c1c(NC(=O)/C=C/C(=O)O)sc(C)c1-c1ccc(C(C)C)cc1	-10	0	33*	6	-7	1	-10
CC(C)NS(=O)(=O)c1ccc(CCC(=O)N2CCC(C(N)=O)CC2)cc1	8	0	31*	7	-10	4	9
O=C(CN1C(=O)NC2(CCCC2)C1=O)Nc1ccc(S(=O)(=O)N2CCOCC2)cc1	7	-2	34*	1	-8	1	-3
CCCCC(=O)Nc1ccc(C(=O)N(CC)c2ccccc2C)cc1	-8	1	30*	4	1	2	-9
CC(=O)Nc1ccc(S(=O)(=O)Nc2nc3ccccc3nc2Nc2cccc(O)c2)cc1	10	-2	10	.	-6	.	.
Nc1nc(Sc2ccc(C(F)(F)F)cn2)n[nH]1	-1	-2	30*	-13	-1	-6	-20
CC(Oc1ccc(C#N)cc1)C(=O)c1ccc(F)c(F)c1 (centres undefined)	-1	0	11	6	-3	.	.
O=C(c1ccccc1)C(CCC(CN1CCOCC1)C(=O)c1ccccc1)CN1CCOCC1 (centres undefined)	30*	-1	41*	4	10	-4	-2
CSCCC(NC(=O)c1ccc([N+](=O)[O-])cc1Cl)C(=O)OC1CCCCC1=O (centres undefined)	-3	0	31*	.	-7	14*	39*
CC(NS(=O)(=O)c1cccc(Cl)c1)C(=O)N(C)C1CCN(C)CC1 (centres undefined)	5	0	0	-5	-7	.	.
Cc1ccc(S(=O)(=O)NC2CCCc3ccccc32)cc1C (centres undefined)	-1	4	31*	-2	0	-1	11
